Measured values reported in the EternaBench riboswitch data.

Tested on: MS2 coat protein
Test: apparent Kd, MS2 coat protein; higher = weaker binding; RNA-MaP array; FMN 200 µM where present
Outline: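 Designs were transcribed by stalled E. coli RNA polymerase on Illumina sequencing-chip clusters. They were titrated with SNAP-549-labelled MS2 coat protein from 0.7 or 1.5 nM, doubling to 3 µM, without and then with constant ligand. Buffer: 100 mM Tris-HCl pH 7.5, 80 mM KCl, 4 mM MgCl2, BSA, DTT, yeast tRNA, Tween-20. Green signal was normalised to red-channel RNA signal and control-cluster median Fmax. Apparent Kd is the median of filtered per-cluster binding-curve fits.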

[1] = designed as: ON switch for flavin mononucleotide, no ligand
[2] = ligand present: flavin mononucleotide, designed as: ON switch for flavin mononucleotide
[3] = designed as: OFF switch for flavin mononucleotide, no ligand
[4] = ligand present: flavin mononucleotide, designed as: OFF switch for flavin mononucleotide

Sequence | apparent Kd [1] | apparent Kd [2] | apparent Kd [3] | apparent Kd [4]
GGUACUAUCACAGGAUAUGCUUUCCUUUGGGAAGCAGAAGGGUGUAACAUGAGGAUCACCCAUGUGGUGCCCGGGCGUGAGCCC | 51.7 nM | 14.8 nM | – | –
GGUACUCAAAGAGUACCAAUACGAACAUGAGGAUCACCCAUGUAGGAUAUGCUACUCAAAGAGUAGCAGAAGGACAUGUGCUUU | – | – | 38.8 nM | 252 nM
GGUACUCAAAGAGUACCAAUACGAACAUGAGGAUCACCCAUGUAGGAUAUGCUACUCAAAGAGUAGCAGAAGGAUAUGAUCCAU | – | – | 77.2 nM | 105 nM
GGUACUCAAAGAGUACCAAUACGAACAUGAGGAUCACCCAUGUAGGAUAUGUUUUCGCCGGAGUAUCAGAAGGACAUGUGCCUA | – | – | 10.9 nM | 9.15 nM
GGUCAGCUAGGAUAUACAUGAGGAUCACCCAUGUACUGACCCAUGCGGGAGUCCGCAUGUAGAAGGAGCAAAAU | – | – | 20.9 nM | 22.6 nM
GGUCCACAUGAGGAUCACCCAUGUUAGGAUAUCUCGCCCGAGUCGUUAUGGGCCAGGCAGAGAAGGAAUGUGAA | – | – | 20.4 nM | 18.8 nM
GGUCCAUCAUGAGGAUAUGGCACCUUAUUGGUGCCAGAAGGCAUGUCUAUAGACAUGAGGAUCACCCAUGUGAUAAAUUGGACC | 523 nM | 49.9 nM | – | –
GGUCCAUCAUGAGGAUAUGGCACCUUAUUGGUGCCAGAAGGCGUGUCUAUAGACAUGAGGAUCACCCAUGUAAUAAAUUGGACC | 614 nM | 49.6 nM | – | –
GGUCCAUUAUGAGGAUAUGGCACCUUAUUGGUGCCAGAAGGCAUGUCUAUAGACAUGAGGAUCACCCAUGUAUUAAUUUGGACC | 360 nM | 41.4 nM | – | –
GGUCGUCACAUGAACAUGAGGAUCACCCAUGUAACUAGACAUGAGGAUAUGGAUCCUAAUUGGAUCCAGAAGGCAUGGACGACC | 203 nM | 31.2 nM | – | –
GGUGAAUGAACAUGAGGAUCACCCAUGUCCAGGAAACUGAAUGAGGAUAUCCAUAGCAAAGCUAUGGAGAAGGCAUGGGUCACC | 562 nM | 241 nM | – | –
GGUGCCAUGUAGAAGGCAGACCUGAUUCAGAUCUGAGGAUAUACAUGAGGAUCACCCAUGUAAAGGCACCGCACGAGAGUGCAA | – | – | 6.05 nM | 8.57 nM
GGUGCGUAUGUGAGGAUAUGCUGGUCCUUGGCUCGGCAGAAGGCACAUGAGGAUCACCCAUGUGGUGUCGUGCC | – | – | 16.9 nM | 37.7 nM
GGUGCGUAUGUGAGGAUAUGCUGGUCCUUGGGUCGGCAGAAGGCACAUGAGGAUCACCCAUGUGGUGUCGUUCC | – | – | 86.2 nM | 86.5 nM
GGUGCGUGUAAAGGAUAUAUGUACUGAGAGGACAUAGAAGGUUACAUGAGGAUCACCCAUGUAGGAAGCGAAAGUUAUCACGUG | – | – | 11.7 nM | 25.3 nM
GGUGCGUUUGUGAGGAUAUGCUGGUCCUUGGAUCAGCAGAAGGCACAUGAGGAUCACCCAUGUGGUGUCGGUCC | – | – | 416 nM | 37.6 nM
GGUGCGUUUGUGAGGAUAUGCUGGUCCUUGGAUCAGCAGAAGGCACAUGAGGAUCACCCAUGUGGUGUCGUUCC | – | – | 181 nM | 143 nM
GGUGCGUUUGUGAGGAUAUGCUGGUCCUUGGGUCAGCAGAAGGCACAUGAGGAUCACCCAUGUGGUGUCGUACC | – | – | 358 nM | 42.9 nM
GGUGCUAUGUAGAAGGCAGAUCUGAUUCAGAUCUGAGGAUAUACAUGAGGAUCACCCAUGUUAAGCACCAGCACGAGAGUGCAA | – | – | 6.49 nM | 11.2 nM
GGUGGACAUGAGGAUCACCCAUGUGAGGAUAUCGGCCGGUGCGUGGUGGCUGGCGUCUCGAGAAGGCACAUAGU | – | – | 92.1 nM | 166 nM
GGUGGACAUGAGGAUCACCCAUGUGAGGAUAUCGGCUGGCUAGCGGCGGACGGCUUCUCGAGAAGGCGCAUUGU | – | – | 57.8 nM | 57.1 nM
GGUGGACAUGAGGAUCACCCAUGUGAGGAUAUCGGCUGGCUAGUGGCUGACGGCUGCUCGAGAAGGCGCAUUGU | – | – | 78.3 nM | 107 nM
GGUGUCAUCGAGAAGGCCUCAACAUGAGGAUCACCCAUGUUGUAAUAUGGGAGGAUAUCGAUGAUACAGCUACGUUUCGUAGCC | 20.7 nM | 6.23 nM | – | –
GGUGUCAUCGAGAAGGCCUCAACAUGAGGAUCACCCAUGUUGUAAUAUGGGAGGAUAUCGAUGAUACAGCUACGUUUCGUAGCU | 20.2 nM | 5.86 nM | – | –
GGUGUCGCAUGAGGAUAUGGUCAGCUUUGCUGACCAGAAGGCAUGUCAAUAGACAUGAGGAUCACCCAUGUAGUAAAGACACCA | – | 37.1 nM | – | –
GGUGUGAGGCAGGAUAUGCUAUAUGUAAGUAAUGCAGAAGGGUCUACAUGAGGAUCACCCAUGUGUGCGGUAGA | – | – | 105 nM | 311 nM
GGUUAAUAUCGAGGAUAUGUCUAGACACAUGAGGAUCACCCAUGUAUGUGUAUAGAAGGCGAUAUUAACAGCAUGUUACAUGCC | 38.1 nM | 16.8 nM | – | –
GGUUACAAGUAAGGAUAUGCAUAUGAAACAUAUGCAGAAGGUACAUGAGGAUCACCCAUGUUAUUGCAAAGCGAAUAAGUAACC | – | – | 15.6 nM | 20.9 nM

Sequence | apparent Kd [1] | apparent Kd [2] | apparent Kd [3] | apparent Kd [4]
GGUUAGAAAGGAUAUACAUGUCGUGAGACAUCUUGCACCUAACAUGAGGAUCACCCAUGUAGAAGGUUCAAGCC | – | – | 17.4 nM | 30.5 nM
GGUUAUUGCAAGGAUAUGCUUUUUUUUGAAAUUGCAGAAGGUGCAACAUGAGGAUCACCCAUGUUGGAUGGGUU | – | – | 166 nM | 125 nM
GGUUCGGGAGGAUAUGUGUUUUUGGACAUGAGGAUCACCCAUGUUUUCAUGUUUUUUCCCACAGAAGGUUUGGGCC | – | – | 18.6 nM | 22.9 nM
GGUUGACAAAGUCAACCAAUUCGAACAUGAGGAUCACCCAUGUAGGAUAUGCUACUCAAAGAGUAGCAGAAGGACAUGUGCCUU | – | – | 34.3 nM | 188 nM
GGUUGACGACAAUUACAUGAGGAUCACCCAUGUUUUGGGAUGCAGGAUAUGUGGUAUAUUAAUUAACAGAAGGGCAAUAAUUUU | 37.3 nM | 39.3 nM | – | –
GGUUGGUAUUACAACGGCCUGAGGGAGGAUAUACAAGGCCGGCGUCGCACAUGAGGAUCACCCAUGUAGAAGGCCCAAGGCCUG | – | – | 6.97 nM | 12 nM
GGUUGUCAUAGUCAUCCUUUACGUACAUGAGGAUCACCCAUGUAGGAUAUGCUACUCAAAGAGUAGCAGAAGGGCGUGUGUCUU | – | – | 23.1 nM | 25.5 nM
GGUUGUCAUAGUCAUCCUUUCCGUACAUGAGGAUCACCCAUGUAGGAUAUGCUACUCAAAGAGUAGCAGAAGGGCGUGUGUCUU | – | – | 17.2 nM | 18.8 nM
GUAAGCGACCAGAAGGGUGACAUGAGGAUCACCCAUGUAGAUGUGUUCCCGCUUGGGAACCGUCCACAGGAUAUGGUUGGCUAU | 35.3 nM | 18 nM | – | –
GUACCUUAUGAGAAGGCGAUCAUUAAACAUGAUCGAGGAUAUCAUGUAAACAUGAGGAUCACCCAUGUAUGGGUAUUAUGGUAC | 66.7 nM | 19.3 nM | – | –
GUACUGAAGCUUUGCUUUAGUCGUACAUGAGGAUCACCCAUGUAGGAUAUGGUAAGCUUUGCUUACUAGAAGGAUAGAGUGAUC | – | – | 119 nM | 50.2 nM
GUACUGAAGCUUUGCUUUAGUCGUACAUGAGGAUCACCCAUGUAGGAUAUGGUAGGCUUUGCCUACUAGAAGGAUAGAGUGAUC | – | – | 89.2 nM | 33.9 nM
GUACUGUAGUGAGGAUAUACGAGAACGAUAGUUCGGCGAUCCAAUUAUACAUGAGGAUCACCCAUGUAGAAGGCACUUCAGUAC | – | – | 10.8 nM | 30.6 nM
GUACUGUAGUGAGGAUAUACGAGAUCGAUAGAUCGGCGAUCCAUAUAUACAUGAGGAUCACCCAUGUAGAAGGCACUUCAGUAC | – | – | 7.02 nM | 93.4 nM
GUACUGUAGUGAGGAUAUACGAGUGCGAUAGCACGGCGAUCCAUUUAUACAUGAGGAUCACCCAUGUAGAAGGCACUUCAGUAC | – | – | 6.15 nM | 65.6 nM
GUAGAGUAAGGAUAUGAUGAAUAGGAUAGAAUGGUUAGAAAUCAGAAGGUACAUGAGGAUCACCCAUGUAAUGU | – | – | 22.7 nM | 20.8 nM
GUAGAGUAAGGAUAUGGAGAAUAGGAUAGAAUGGUUAGAAUCUAGAAGGUACAUGAGGAUCACCCAUGUAAUGU | – | – | 21.7 nM | 20.8 nM
GUAGAGUAGUGAGGAUAUACGAGUACGAUAGUACGGCGAUCCAUUAAUACAUGAGGAUCACCCAUGUAGAAGGCACUUCUCUAC | – | – | 6.6 nM | 84 nM
GUAGCAACAUGAGGAUCACCCAUGUAGGAUAUCGCUAUUGUAAUCAUGAAACAUGAUUACAAUAGCGAGAAGGACAUAUGCUAC | – | – | 6.93 nM | 10.2 nM
GUAGCACAAGUUAACAUGAGGAUCACCCAUGUCAGAAGACAUGAGGAUAUGGAUGUGAAGAUAAUCCAGAAGGCAUAAUGCUAA | 774 nM | 131 nM | – | –
GUAGCAUACAGAGGAUAUUCAAACCGGAAACGGAACAUGAGGAUCACCCAUGUGGCGAAAGCCAGGGAGAAGGCUGAAUGCUAC | 44.5 nM | 16.8 nM | – | –
GUAGCAUACCGAGGAUAUUCAGGGCUUAAAUAAACAUGAGGAUCACCCAUGUGGCGAAAGCCUAGGGAGAAGGCGGAAUGCUAC | 14.6 nM | 13.4 nM | – | –
GUAGCAUACGGAGGAUAUUCAUACCGGAAACGGACAUGAGGAUCACCCAUGUGGCGAAAGCCAUGGGAGAAGGCCGUAUGCUAC | 318 nM | 149 nM | – | –
GUAGCAUGAUUAGGAUAUUCAGCGAAUAGAUUGACAUGAGGAUCACCCAUGUGGCGAAAGCCGAGGGAGAAGGGAUGAUGCUAC | – | 47.4 nM | – | –
GUAGCAUGCCAAGGAUAUUCAUAUAGUAGGCAAACAUGAGGAUCACCCAUGUAAUGAGAGCACUGGGAGAAGGUGGGAUGCUAC | 28.6 nM | 21.4 nM | – | –
GUAGCAUUAUAAGGAUAUUCAUACCGGAAACGGACAUGAGGAUCACCCAUGUGGCGAAAGCCUUGGGAGAAGGUAUUGUGCUAC | 402 nM | 24.6 nM | – | –
GUAGCAUUGAGAGGAUAUCCAUACCGGAAACGGACAUGAGGAUCACCCAUGUCGCGAAAGCGGUGGGAGAAGGCUCUAUGCUAC | 4.52 nM | 4.46 nM | – | –
